Assay results taken from ChEMBL document CHEMBL1146497, “Antifouling activity of brominated cyclopeptides from the marine sponge Geodia barretti” (J Nat Prod, 2004).
Calls of active or inactive are those of the source. The rule behind the calls is not given here.

test system: Amphibalanus improvisus; experiment: Antifouling activity against Balanus improvisus […] assessed as inhibition of cyprid larval settlement at 0.1 to 10 uM after 3 to 4 days relative to control; type: functional, organism-based
How it was run: (§1)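 Competent Balanus improvisus cyprids (20 ± 2 per dish) in 10 mL filtered seawater (0.2 µm) containing test substance, dissolved first in milliQ water. Four replicate dishes per concentration, with filtered-seawater dishes as controls. Settled, living unsettled and dead cyprids were scored as percentages.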

| Compound | Activity |
| --- | --- |
| N[C@@H](Cc1c[nH]c2ccccc12)C(=O)O | inactive |
| N=C(N)NCCC[C@@H]1NC(=O)/C(=C/c2c[nH]c3cc(Br)ccc23)NC1=O.O=C(O)C(F)(F)F | Active |
| NC(Cc1c[nH]c2ccc(Br)cc12)C(=O)O (racemic) | inactive |
| N=C(N)NCCC[C@H](N)C(=O)O | inactive |
| NC(Cc1c[nH]c2cc(Br)ccc12)C(=O)O (racemic) | inactive |
| NC(Cc1c[nH]c2cc(F)ccc12)C(=O)O (racemic) | inactive |
| N=C(N)NCCCC1NC(=O)C(Cc2c[nH]c3cc(Br)ccc23)NC1=O.O=C(O)C(F)(F)F (stereo unspecified) | Active |

test system: Amphibalanus improvisus; experiment: Antifouling activity against Balanus improvisus […] assessed as inhibition of cyprid larval settlement; type: functional, organism-based
How it was run: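 Competent B. improvisus cyprids (20 ± 2 per dish) were exposed in 10 mL filtered seawater (0.2 µm), with four replicates and filtered-seawater controls. Test substances were dissolved in milliQ water and diluted into seawater as three tenfold concentration steps. Settled, living-unsettled and dead cyprids were scored as percentages.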

| Compound | LC50 |
| --- | --- |
| tributyltin-oxide | 0.09 µg/mL |
| N=C(N)NCCC[C@@H]1NC(=O)/C(=C/c2c[nH]c3cc(Br)ccc23)NC1=O.O=C(O)C(F)(F)F | 0.4 µg/mL |
| N=C(N)NCCCC1NC(=O)C(Cc2c[nH]c3cc(Br)ccc23)NC1=O.O=C(O)C(F)(F)F (stereo unspecified) | 4 µg/mL |

test system: Amphibalanus improvisus; experiment: Antifouling activity against Balanus improvisus […] assessed as inhibition of cyprid larval settlement at 1.9 uM after 3 to 4 days relative to control; type: functional, organism-based; how it was run: as §1

| Compound | Activity |
| --- | --- |
| N=C(N)NCCC[C@@H]1NC(=O)/C(=C/c2c[nH]c3cc(Br)ccc23)NC1=O.O=C(O)C(F)(F)F | Active |
